Laboratory results as given in ChEMBL document CHEMBL1146826, “A novel Pd-catalyzed cyclization reaction of ureas for the synthesis of dihydroquinazolinone p38 kinase inhibitors” (Bioorg Med Chem Lett, 2004).

Legend:
[1] = molecular target: Mitogen-activated protein kinase 14 (Mus musculus, UniProt P47811); test: Inhibition of murine Mitogen-activated protein kinase p38 alpha
Summary of the method: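 Phosphorylated His-tagged murine p38α MAP kinase (10 ng/well) assayed with immobilized GST-ATF-2 as substrate.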

[2] = tested on: PBMC; test: Effect on LPS stimulated TNF-alpha release from hPBMCs; format: functional, cell-based; details: Homo sapiens
Summary of the method: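 Human peripheral blood mononuclear cells incubated with inhibitor, then stimulated with LPS/IFNγ for 3 h; TNFα in supernatants quantified by ELISA.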

[3] = tested on: Mus musculus; test: Compound was tested for the inhibition of TNF-alpha release after LPS stimulation in mice at a dose of 30 mg/kg, po; format: functional
Summary of the method: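 Mice given compound orally at 30 mg/kg; 1 h after dosing, LPS (20 mg/kg) injected iv. One hour later blood collected and TNFα measured by mouse-specific ELISA.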

Chain of Mitogen-activated protein kinase 14 (P47811 whole entry): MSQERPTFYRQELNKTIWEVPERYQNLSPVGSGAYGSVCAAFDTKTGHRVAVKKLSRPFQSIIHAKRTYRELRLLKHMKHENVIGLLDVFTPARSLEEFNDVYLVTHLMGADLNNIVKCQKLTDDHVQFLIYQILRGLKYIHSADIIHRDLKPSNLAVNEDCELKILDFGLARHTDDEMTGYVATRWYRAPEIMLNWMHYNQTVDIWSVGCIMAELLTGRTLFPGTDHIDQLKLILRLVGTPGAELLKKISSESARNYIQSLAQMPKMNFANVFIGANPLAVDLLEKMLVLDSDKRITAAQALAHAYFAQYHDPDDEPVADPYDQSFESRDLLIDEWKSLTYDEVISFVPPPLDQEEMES

| SMILES | IC50 [1] | IC50 [2] | inhibition in vivo at 30 mg/kg [3] |
| --- | --- | --- | --- |
| O=C1NCc2cc(NS(=O)(=O)c3ccccc3Cl)ccc2N1c1c(Cl)cccc1Cl | 0.18 µM | 0.51 µM | – |
| O=C1NCc2cc(Nc3ccc(F)cc3F)ccc2N1c1c(Cl)cccc1Cl | 0.38 µM | 0.29 µM | – |
| O=C1NCc2cc(NS(=O)(=O)c3ccc(F)c(Cl)c3)ccc2N1c1c(Cl)cccc1Cl | 0.034 µM | 0.084 µM | – |
| Cc1ccc(S(=O)(=O)Nc2ccc3c(c2)CNC(=O)N3c2c(Cl)cccc2Cl)cc1 | 1.8 µM | > 10 µM | – |
| CN(c1ccc2c(c1)CNC(=O)N2c1c(Cl)cccc1Cl)S(=O)(=O)c1cc(Cl)ccc1Cl | 0.78 µM | 1.2 µM | – |
| O=C1NCc2cc(Sc3ccc(F)cc3F)ccc2N1c1c(Cl)cccc1Cl | 0.47 µM | 0.96 µM | – |
| O=C(Nc1ccc2c(c1)CNC(=O)N2c1c(Cl)cccc1Cl)c1ccccc1 | 8.5 µM | 10 µM | – |
| O=C1NCc2cc(NS(=O)(=O)c3ccccc3)ccc2N1c1c(Cl)cccc1Cl | 0.053 µM | 0.14 µM | – |
| O=C1NCc2cc(NS(=O)(=O)c3cc(Cl)ccc3O)ccc2N1c1c(Cl)cccc1Cl | 0.57 µM | – | – |
| O=C1NCc2cc(NCc3ccccc3)ccc2N1c1c(Cl)cccc1Cl | 0.15 µM | 1.2 µM | – |
| O=C1NCc2cc(NS(=O)(=O)c3cc(Cl)ccc3Cl)ccc2N1c1c(Cl)cccc1Cl | 0.1 µM | 0.39 µM | – |
| O=C1NCc2ccccc2N1c1c(Cl)cccc1Cl | 11.8 µM | – | – |
| COc1cc2c(-c3ccccc3)nc(=O)n(C(C)C)c2cc1N1CCOCC1 | 14 µM | – | – |
| Cc1cc(OCCCN2CCOCC2)cc(C)c1N1C(=O)NCc2cc(NS(=O)(=O)c3ccc(F)c(Cl)c3)ccc21 | – | – | 42% |
